Data on one compound can be found in ChEMBL document CHEMBL4665652, “Discovery of novel quinoline sulphonamide derivatives as potent, selective and orally active RORγ inverse agonists” (Bioorg Med Chem Lett, 2019).

Data set [1] can be described thus: Ratio of Cmax in mouse at 100 mg/kg, po to Cmax in mouse at 10 mg/kg, po. The following applies: in vivo. The format is ADME, organism-based. The gist of the method:
(§1)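 Oral ascending-dose PK in mice at 100 mg/kg (ratios against 10 mg/kg), given as a suspension in 1% methylcellulose 400cp + 0.1% Poloxamer. Cmax, AUClast and t1/2 come from plasma profiles.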

In data set [2] the test system is Mus musculus. Nature of the data set: In vivo inverse agonist activity at RORgamma in po dosed MOG(35-55) peptide/PTX-induced mechanistic C57BL/6 mouse model assessed as anti-CD3 induced IL-17A level in serum dosed for 5 days during MOG/PTX priming and followed by 45 mins prior to anti-CD3 challenge and measured after 2 hrs relative to control. It is filed as functional, organism-based. To be noted: dose mg/kg 10-100, time 5.0 day. The gist of the method: (§2)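 Mice immunized with mouse MOG35-55 peptide plus pertussis toxin. After 5 days, compound given orally as a suspension in methylcellulose 400cp + 1% poloxamer, 45 min before an anti-CD3 challenge. Circulating cytokines measured 2 h later. Comparison vs vehicle by Dunnett post test.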

Data set [3] is described as follows: In vivo inverse agonist activity at RORgamma in MOG(35-55) peptide/PTX-induced mechanistic C57BL/6 mouse model assessed as anti-CD3 induced IL-22 level in serum at 10 mg/kg, po dosed for 5 days during MOG/PTX priming and followed by 45 mins prior to anti-CD3 challenge and measured after 2 hrs relative to control. It is filed as functional. To be noted: time 5 day. The gist of the method: as §2

For data set [4], the system named is Mus musculus. Nature of the data set: Immunosuppressive activity in PLP (139 to 151 residues)-induced experimental autoimmune encephalomyelitis mouse model assessed as incidence of disease at 30 mg/kg, po administered bid starting from immunization relative to control. It is filed as functional. The essentials: (§3)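 EAE induced in mice by immunization with proteolipid protein peptide PLP139-151; ascending paralysis develops 10–12 days post-immunization. Compound dosed orally b.i.d. starting from immunization. Disease onset/incidence scored relative to control.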

Data set [5] can be described thus: Half life in mouse at 1 mg/kg, iv. It is filed as ADME, organism-based. The following applies: in vivo. The essentials:
(§4)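 Mouse PK with iv 1 mg/kg and po 10 mg/kg, oral dose as a suspension in 1% methylcellulose 400cp + 0.1% Poloxamer 188. Plasma clearance (total and unbound), iv t1/2 and oral bioavailability F were derived from the iv and po profiles.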

Data set [6] can be described thus: Ratio of Cmax in mouse at 30 mg/kg, po to Cmax in mouse at 10 mg/kg, po. The following applies: in vivo. It is filed as ADME, organism-based. The essentials: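 Mice dosed orally with an ascending-dose series at 10, 30 and 100 mg/kg. Compound given as a suspension in 1% methylcellulose 400cp + 0.1% poloxamer. Plasma Tmax taken from the concentration profiles. The Cmax ratio is expressed relative to the 10 mg/kg dose.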

Data set [7] can be described thus: In vivo inverse agonist activity at RORgamma in MOG(35-55) peptide/PTX-induced mechanistic C57BL/6 mouse model assessed as anti-CD3 induced IFNgamma level in serum at 10 mg/kg, po dosed for 5 days during MOG/PTX priming and followed by 45 mins prior to anti-CD3 challenge and measured after 2 hrs relative to control. The format is functional. To be noted: time 5 day. The essentials: as §2

The target in data set [8] is T1, Nuclear receptor ROR-gamma (Homo sapiens, UniProt P51449).
T1 sequence (P51449 whole entry): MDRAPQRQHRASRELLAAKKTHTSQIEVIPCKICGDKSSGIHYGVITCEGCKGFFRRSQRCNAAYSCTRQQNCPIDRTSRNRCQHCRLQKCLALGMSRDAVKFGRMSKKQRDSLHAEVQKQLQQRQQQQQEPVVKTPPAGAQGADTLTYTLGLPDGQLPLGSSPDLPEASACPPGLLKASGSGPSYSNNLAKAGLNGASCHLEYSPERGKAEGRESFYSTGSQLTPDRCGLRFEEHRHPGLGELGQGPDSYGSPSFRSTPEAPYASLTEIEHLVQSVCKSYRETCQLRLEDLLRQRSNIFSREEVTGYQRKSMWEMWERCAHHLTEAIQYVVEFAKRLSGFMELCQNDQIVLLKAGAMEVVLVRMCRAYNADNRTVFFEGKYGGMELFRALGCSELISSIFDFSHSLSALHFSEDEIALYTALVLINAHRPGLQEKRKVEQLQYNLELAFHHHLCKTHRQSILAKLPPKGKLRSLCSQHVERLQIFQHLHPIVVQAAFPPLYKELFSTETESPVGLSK
Kind of data set: Inverse agonist activity at RORgamma in human CD4+ T cells assessed as inhibition of IL17A secretion after 72 hrs by ELISA. The format is cell-based, CD4+ve Th.

The nature of data set [9]: In vivo inverse agonist activity at RORgamma in MOG(35-55) peptide/PTX-induced mechanistic C57BL/6 mouse model assessed as anti-CD3 induced IL-17A level in serum at 100 mg/kg, po dosed for 5 days during MOG/PTX priming and followed by 45 mins prior to anti-CD3 challenge and measured after 2 hrs relative to control. The format is functional. To be noted: time 5 day. The gist of the method:
as §2

The nature of data set [10]: Cmax in mouse at 100 mg/kg, po. It is filed as ADME, organism-based. On the set-up: route oral, dose 100 mg/kg. To be noted: in vivo. The gist of the method: as §1
Data set [11] can be described thus: Plasma clearance in mouse at 10 mg/kg, po or 1 mg/kg, iv. It is filed as ADME, organism-based. The gist of the method: as §4
For data set [12], the target named is Cytochrome P450 2C9 (Homo sapiens, UniProt P11712). Nature of the data set: Drug metabolism assessed as CYP2C9 (unknown origin) mediated metabolite formation. It is filed as ADME.
Data set [13] is described as follows: In vivo inverse agonist activity at RORgamma in MOG(35-55) peptide/PTX-induced mechanistic C57BL/6 mouse model assessed as anti-CD3 induced IL-22 level in serum at 100 mg/kg, po dosed for 5 days during MOG/PTX priming and followed by 45 mins prior to anti-CD3 challenge and measured after 2 hrs relative to control. The format is functional. The following applies: time 5 day. The gist of the method: as §2

A short description of data set [14]: In vivo inverse agonist activity at RORgamma in MOG(35-55) peptide/PTX-induced mechanistic C57BL/6 mouse model assessed as anti-CD3 induced TNFalpha level in serum at 10 mg/kg, po dosed for 5 days during MOG/PTX priming and followed by 45 mins prior to anti-CD3 challenge and measured after 2 hrs relative to control. It is filed as functional. The following applies: time 5 day. The gist of the method: as §2

Data set [15] in a line: AUClast in mouse at 100 mg/kg, po. The format is ADME, organism-based. On the set-up: time 0 - last, route oral, dose 100 mg/kg. To be noted: in vivo. The essentials:
as §1

Data set [16] is described as follows: In vivo inverse agonist activity at RORgamma in MOG(35-55) peptide/PTX-induced mechanistic C57BL/6 mouse model assessed as anti-CD3 induced IFNgamma level in serum at 100 mg/kg, po dosed for 5 days during MOG/PTX priming and followed by 45 mins prior to anti-CD3 challenge and measured after 2 hrs relative to control. The format is functional. To be noted: time 5 day. The essentials: as §2

Data set [17] deals with Mus musculus. Kind of data set: Immunosuppressive activity in PLP (139 to 151 residues)-induced experimental autoimmune encephalomyelitis mouse model assessed as reduction in disease onset at 100 mg/kg, po administered bid starting from immunization relative to control. The format is functional. The essentials: as §3
A short description of data set [18]: Cmax in mouse at 10 mg/kg, po. The format is ADME, organism-based. On the set-up: route oral, dose 10 mg/kg. The following applies: in vivo. The essentials: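 Mice dosed orally at 10, 30 or 100 mg/kg as a suspension in 1% methylcellulose 400cp + 0.1% Poloxamer (188). Tmax, Cmax, AUClast and oral t1/2 were taken from plasma concentration–time profiles. Ratios are the value at each dose over the value at 10 mg/kg.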

Data set [19] in a line: Oral bioavailability in mouse at 10 mg/kg. It is filed as ADME, organism-based. To be noted: in vivo. The essentials:
as §4

The nature of data set [20]: In vivo inverse agonist activity at RORgamma in MOG(35-55) peptide/PTX-induced mechanistic C57BL/6 mouse model assessed as anti-CD3 induced TNFalpha level in serum at 100 mg/kg, po dosed for 5 days during MOG/PTX priming and followed by 45 mins prior to anti-CD3 challenge and measured after 2 hrs relative to control. The following applies: time 5 day. It is filed as functional. The gist of the method: as §2

Sequence of Cytochrome P450 2C9 (P11712 whole entry): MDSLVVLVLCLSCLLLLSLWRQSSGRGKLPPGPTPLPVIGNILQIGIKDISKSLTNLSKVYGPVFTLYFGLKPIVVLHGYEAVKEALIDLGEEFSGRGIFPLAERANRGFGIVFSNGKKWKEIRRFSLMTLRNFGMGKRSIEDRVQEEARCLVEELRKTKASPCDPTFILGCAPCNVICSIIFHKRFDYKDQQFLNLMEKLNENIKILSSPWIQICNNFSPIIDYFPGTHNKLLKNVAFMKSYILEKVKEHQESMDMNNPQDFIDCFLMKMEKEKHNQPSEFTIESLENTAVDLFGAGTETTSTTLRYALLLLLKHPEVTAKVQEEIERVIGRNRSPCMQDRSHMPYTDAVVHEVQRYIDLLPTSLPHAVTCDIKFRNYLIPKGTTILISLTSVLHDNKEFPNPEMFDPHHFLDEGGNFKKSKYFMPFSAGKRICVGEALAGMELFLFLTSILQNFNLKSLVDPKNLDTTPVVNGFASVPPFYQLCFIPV

Regarding `CNC(=O)[C@@H]1CCCN1S(=O)(=O)c1ccc(Cl)c(COc2cccc3c(-c4cncn4C)cc(C(C)C)nc23)c1Cl`, the Ratio in data set [1] amounted to 8.3; in data set [6], 3.5. The Activity result in data set [2] was “Dose-dependent effect”; in data set [3], -16%; in data set [4] it was 100%; in data set [7], -39%; in [9], -62%; in [13], -45%. Also, the Activity in [14] is on record as -22%; in data set [16], -81%; in data set [20] it was -32%. The half-life (commonly how long it takes for the measured level to halve) in data set [5] is 9.6 min. Also, the half-maximal effective concentration (EC50) (commonly the concentration needed to bring the measured effect to its halfway point) in [8] was 150 nM. Also, the Cmax (commonly the peak of the concentration-time curve) in data set [10] amounted to 27500 ng/mL; in data set [18] it was 3320 ng/mL. In addition, the clearance in [11] was 27.5 mL/min/kg. In addition, the Fm in data set [12] came out at 6%. In data set [15], the AUC(0-t) (in general, the area under the concentration-time curve up to a stated or last time point) turned out to be 270 µg·h/mL. In data set [17], the inhibition in vivo (as a rule, the percentage by which the read-out fell short of the control) at 100 mg/kg was 76%. Moreover, the bioavailability – broadly, the share of a dose that reaches the circulation, judged against a reference dose that is usually intravenous – in data set [19] came out at 64%.
